The values below come from publication PMC5669264 (Journal of medicinal chemistry, 2017).

“Also recorded” adds a separate entry of the source. Where two headings read alike, the source gives them in different places.

Test [1] addresses T1, A2B ARs (Homo sapiens, UniProt P29275).
T1 sequence (P29275 1-332): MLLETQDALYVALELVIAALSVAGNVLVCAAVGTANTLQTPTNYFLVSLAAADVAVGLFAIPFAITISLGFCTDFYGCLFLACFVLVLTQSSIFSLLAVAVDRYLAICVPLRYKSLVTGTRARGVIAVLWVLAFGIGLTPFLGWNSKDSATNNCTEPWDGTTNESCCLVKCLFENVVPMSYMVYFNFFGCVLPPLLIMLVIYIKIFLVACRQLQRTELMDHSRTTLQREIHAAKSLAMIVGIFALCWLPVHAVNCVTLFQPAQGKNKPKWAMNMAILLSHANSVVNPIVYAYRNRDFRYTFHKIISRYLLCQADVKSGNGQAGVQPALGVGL
Briefly: Stimulation of adenylyl cyclase activity. In kind it is biochemical. In outline: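 Crude membranes came from CHO cells stably transfected with human A2B receptor, from a single high-speed spin. They were resuspended in 50 mM Tris/HCl, pH 7.4, and used immediately. Stimulation of adenylyl cyclase activity gave agonist EC50. […] Values are geometric means with 95% confidence intervals (n ≥ 3).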

For test [2], the system named is formalin-induced nociceptive behavior. Briefly: Formalin test. The format is in vivo. The following applies: mice; for effect of the combination of 28 and 31 in formalin test: 28 1 mg/kg ip + 31 1 mg/kg ip.
For test [3] the test system is unchanged. The following applies: cited from earlier work; for effect on second phase of formalin test in presence of A1AR antagonist 29: with 29 (DPCPX) 3 mg/kg ip.
Test [4] addresses hA2A receptor (Homo sapiens, UniProt P29274). To be noted: ref Petrelli et al.[7]; cited from earlier work.
The target in test [5] is T1, A2B ARs. To be noted: hA2B; ref Petrelli et al.[7]; cited from earlier work.
Test [6] deals with T2, hA1AR (Homo sapiens, UniProt P30542).
T2 sequence (P30542 1-326): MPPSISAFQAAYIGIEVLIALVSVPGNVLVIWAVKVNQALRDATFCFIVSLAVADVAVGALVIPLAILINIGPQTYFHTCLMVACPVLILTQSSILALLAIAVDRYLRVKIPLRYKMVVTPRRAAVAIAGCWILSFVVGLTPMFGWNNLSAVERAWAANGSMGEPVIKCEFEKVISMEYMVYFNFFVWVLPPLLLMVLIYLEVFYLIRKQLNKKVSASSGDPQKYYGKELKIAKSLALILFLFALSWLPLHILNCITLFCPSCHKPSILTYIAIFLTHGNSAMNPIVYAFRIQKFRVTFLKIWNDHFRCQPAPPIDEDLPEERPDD
To be noted: cited from earlier work.

For test [7], the system named is mouse A1AR. To be noted: cited from earlier work.

Chain of hA2A receptor (P29274 whole entry): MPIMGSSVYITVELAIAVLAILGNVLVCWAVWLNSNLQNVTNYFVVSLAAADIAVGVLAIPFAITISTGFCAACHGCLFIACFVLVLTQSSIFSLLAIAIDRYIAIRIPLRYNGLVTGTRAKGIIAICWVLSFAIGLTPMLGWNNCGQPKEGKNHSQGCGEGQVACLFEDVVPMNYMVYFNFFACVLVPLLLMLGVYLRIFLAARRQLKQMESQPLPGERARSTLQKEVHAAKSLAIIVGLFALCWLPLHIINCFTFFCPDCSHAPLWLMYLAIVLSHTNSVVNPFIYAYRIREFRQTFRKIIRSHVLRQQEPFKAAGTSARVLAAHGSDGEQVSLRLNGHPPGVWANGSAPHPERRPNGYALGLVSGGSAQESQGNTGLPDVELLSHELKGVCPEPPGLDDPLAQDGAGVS

Turning to `CCn1nnc([C@H]2O[C@@H](n3cnc4c(NCC5CC5)ncnc43)C(O)C2O)n1` (stereo in doubt) [Compound 3, (2R,3S,4R,5R)-2-(6-((Cyclopropylmethyl)amino)-9H-purin-9-yl)-5-(2-ethyl-2H-tetrazol-5-yl)tetrahydrofuran-3,4-diol], the “functional behaviour at hA2B receptor” value in test [1] is on record as “partial A2BAR agonists”.

On to `CCn1nnc([C@H]2O[C@@H](n3cnc4c(NCc5cccc(F)c5)ncnc43)C(O)C2O)n1` (stereo in doubt) [Compound 9, (2R,3R,4S,5R)-2-(2-Ethyl-2H-tetrazol-5-yl)-5-(6-((3-fluorobenzyl)amino)-9H-purin-9-yl)tetrahydrofuran-3,4-diol], for which, in test [1], the “functional behaviour at hA2B receptor” value was “partial A2BAR agonists”.

As to `CNC(=O)[C@H]1O[C@@H](n2cnc3c(NCc4cccc(I)c4)nc(Cl)nc32)[C@H](O)[C@@H]1O` [Compound 31, 2-chloro-N^6-(3-iodobenzyl)-5′-N-methylcarboxamidoadenosine], the “effect of the combination of 22 and 31 in formalin test” value in test [2] (22 0.3 mg/kg ip + 31 1 mg/kg ip, 10 min before formalin, P < 0.005) is “completely erased the second phase and reduced the first phase of formalin-induced nociceptive behavior; also recorded: reduced completely the nocifensive behavior in both the first and the second phases of formalin test”. The “effect of the combination of 28 and 31 in formalin test” value in test [2] was “showed greater effects when combined in reducing both the first and the second phases of formalin test”.

As to `C[C@@]1(O)[C@H](O)[C@@H](CO)O[C@H]1n1cnc2c(NC3CCCC3)nc(Cl)nc21` [Compound 27, 2-chloro-2′-C-methyl-N^6-cyclopentyladenosine], the “effect on second phase of formalin-induced hyperalgesia” value in test [3] (2.5–5 mg/kg ip) is “inhibited the second phase of formalin-induced hyperalgesia in a dose-dependent manner”. For the same compound, in test [3], the “effect on second phase of formalin test in presence of A1AR antagonist 29” value is “blocked”.

As for `CCn1nnc([C@H]2O[C@@H](n3cnc4c(NCc5cccc(I)c5)nc(Cl)nc43)[C@H](O)[C@@H]2O)n1` [Compound 26], in test [2] (highest dose tested 1 mg/kg ip, 10 min before formalin), the “effect on formalin-induced nociceptive behavior” value is “inactive”. Besides, in test [4], the “efficacy (pag, partial agonist % efficacy) A2A” value is on record as 75%. Besides, the “efficacy (pag, partial agonist % efficacy) A2B” value in test [5] is on record as 76%.

`CCn1nnc([C@H]2O[C@@H](n3cnc4c(NC)nc(Cl)nc43)[C@H](O)[C@@H]2O)n1` [Compound 23]: the “efficacy (pag, partial agonist % efficacy) A2B” value in test [5] was 75%.

On to `O[C@@H]1[C@H](O)[C@@H](CCl)O[C@H]1n1cnc2c(NC3C[C@@H]4CC[C@@H]3C4)ncnc21` (mixture of isomers) [Compound 28, 5′-chloro-5′-deoxy-N^6-(±)-endo-norborn-2-yl)adenosine], for which the “effect of the combination of 28 and 31 in formalin test” value in test [2] was “showed greater effects when combined in reducing both the first and the second phases of formalin test”. Further, the “effect on second phase of formalin-induced hyperalgesia” value in test [3] (1–2 mg/kg ip) was “inhibited the second phase of formalin-induced hyperalgesia in a dose-dependent manner”. Further, the “effect on second phase of formalin test in presence of A1AR antagonist 29” value in test [3] is on record as “blocked”. Besides, the “selectivity hA1AR vs hA3AR” value in test [6] is reported as ~ 2600 fold. In test [7], the “selectivity mouse A1AR vs A3AR” value is ~ 10 000 fold.

Consider `CCn1nnc([C@H]2O[C@@H](n3cnc4c(NC5CC5)ncnc43)C(O)C2O)n1` (stereo in doubt) [Compound 1, (2R,3S,4R,5R)-2-(6-(Cyclopropylamino)-9H-purin-9-yl)-5-(2-ethyl-2H-tetrazol-5-yl)tetrahydrofuran-3,4-diol], for which the “functional behaviour at hA2B receptor” value in test [1] was “partial A2BAR agonists”.

As to `CCn1nnc([C@H]2O[C@@H](n3cnc4c(NCc5cccc(Cl)c5)ncnc43)C(O)C2O)n1` (stereo in doubt) [Compound 11, (2R,3S,4R,5R)-2-(6-((3-Chlorobenzyl)amino)-9H-purin-9-yl)-5-(2-ethyl-2H-tetrazol-5-yl)tetrahydrofuran-3,4-diol], the “effect on formalin-induced nociceptive behavior” value in test [2] (0.5–1.0 mg/kg ip, 10 min before formalin, P < 0.005) is recorded as “reduced the late nociceptive behavior induced by formalin in a dose-dependent manner”.
